Measurements from ChEMBL document CHEMBL1811783, “Positive GABA(A) receptor modulators from Acorus calamus and structural analysis of (+)-dioxosarcoguaiacol by 1D and 2D NMR and molecular modeling” (J Nat Prod, 2011).

Test system: Oocyte
Experiment: Allosteric modulation of gamma-aminobutyric acid receptor A alpha1beta2gamma2S expressed in Xenopus oocytes assessed as potentiation of GABA-mediated chloride current at 1 uM by voltage clamp assay
Format: cell-based
Details: not given
Summary of the method: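 Rat α1β2γ2S cRNAs (1:1:10) injected into collagenase-defolliculated oocytes, stored at 18 °C, recorded days 1–5. Two-microelectrode voltage clamp at −70 mV in HEPES-buffered bath (pH 7.4). Compound in bath solution with GABA EC5–10 (from a 0.1 μM–1 mM GABA concentration–response) applied by automated fast perfusion at 300 μL/s. Read-out is IGABA potentiation.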

Structure (SMILES)	Activity [%]
CCc1cc2c(s1)N(C)C(=O)CN=C2c1ccccc1Cl	260
Cc1nnc2n1-c1ccc(Cl)cc1C(c1ccccc1Cl)=NC2	253
CC1=C2[C@H](/C=C(\C)C(=O)O)CC[C@@H](C)[C@H]2CC1	400
Cc1ncc2n1-c1ccc(Cl)cc1C(c1ccccc1F)=NC2	342

Test system: Oocyte
Experiment: Allosteric modulation of rat gamma-aminobutyric acid receptor A alpha1beta2gamma2S expressed in Xenopus oocytes assessed as potentiation of GABA-mediated chloride current at 0.1 to 1000 uM after 20 secs by voltage clamp assay
Format: cell-based
Details: not given
Summary of the method: (§1)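 Rat α1β2γ2S cRNAs (1:1:10) injected into collagenase-defolliculated Xenopus oocytes, stored at 18 °C, recorded days 1–5. Two-microelectrode voltage clamp at −70 mV in 90 mM NaCl/1 mM KCl/1 mM MgCl2/1 mM CaCl2/5 mM HEPES pH 7.4. Compounds at 0.1–1000 μM co-applied by fast perfusion with GABA at EC5–10, determined from a 0.1 μM–1 mM GABA concentration–response. Read-out: IGABA potentiation.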

Structure (SMILES)	Emax [%]
CC1=CC[C@]2(CC1=O)[C@@H](C)CC[C@H]2C(C)C	241
C=C[C@]1(C)CC[C@@H](C(C)C)C(=O)C1=C(C)C	164
C=C1CC/C=C(\C)CC[C@@H](C(C)C)C(=O)C1	886
C/C=C\c1cc(OC)c(OC)cc1OC [CIS-ASARONE]	1200
C=C[C@]1(C)CC[C@@H](C(C)C)C(=O)[C@H]1C(=C)C	669
C[C@@H]1CCC2=C1C=C1C(C)(C)OO[C@@]1(O)C[C@H]2C	588

Test system: not listed separately
Experiment: Allosteric modulation of rat gamma-aminobutyric acid receptor A alpha1beta2gamma2S expressed in Xenopus oocytes assessed as potentiation of GABA-mediated chloride current after 20 secs by voltage clamp assay
Format: cell-based
Details: Oocyte
Summary of the method: as §1

Structure (SMILES)	EC50 [µM]
CC1=CC[C@]2(CC1=O)[C@@H](C)CC[C@H]2C(C)C	34
C=C[C@]1(C)CC[C@@H](C(C)C)C(=O)C1=C(C)C	109
C=C1CC/C=C(\C)CC[C@@H](C(C)C)C(=O)C1	135
C/C=C\c1cc(OC)c(OC)cc1OC [CIS-ASARONE]	172
C=C[C@]1(C)CC[C@@H](C(C)C)C(=O)[C@H]1C(=C)C	64.8
C[C@@H]1CCC2=C1C=C1C(C)(C)OO[C@@]1(O)C[C@H]2C	65.3
